Assay results as given in ChEMBL document CHEMBL1157379, “Transcriptional response of Candida parapsilosis following exposure to farnesol” (2007).

What was measured:
Type in all cases: functional
Candida parapsilosis [1] = test: Increase in CGD gene ortholog accession number orf19.3349 expression in Candida parapsilosis CLIB214 at 50 uM after 2 hrs by microarray based transcriptional profiling relative to control
Outline: (§1)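 Strain CLIB214 grown overnight in YPD at 30°C, diluted to A600 0.2 in fresh YPD at 30°C. After 4 h (A600 0.8), farnesol (40 mM methanol stock) added to 50 μM final, or an equal methanol volume as control; cells harvested 2 h later. RNA was accepted only with a 28S/18S ratio of 1.6–2.2. Cy3/Cy5-dCTP-labelled cDNA was made from 25 μg total RNA. Hybridisation was to duplicate-spotted 68-mer oligo arrays (3,849 genes) at 42°C for about 16 h. Six individual comparisons.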

Candida parapsilosis [2] = test: Decrease in CGD gene ortholog accession number orf19.4449 expression in Candida parapsilosis CLIB214 at 50 uM after 2 hrs by microarray based transcriptional profiling relative to control
Outline: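 Cells in YPD at 30°C treated with 50 μM farnesol at 4 h, with a methanol control. RNA harvested 2 h later and kept only if 28S/18S ratio was 1.6–2.2 with no degradation. 25 μg total RNA oligo-dT primed and labeled with Cy3/Cy5-dCTP. Labeled cDNA hybridized about 16 h at 42°C to duplicate-spotted 68-mer oligo arrays. Six individual comparisons analyzed statistically.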

Candida parapsilosis [3] = test: Increase in CGD gene ortholog accession number orf19.3185 expression in Candida parapsilosis CLIB214 at 50 uM after 2 hrs by microarray based transcriptional profiling relative to control; outline: as §1
Candida parapsilosis [4] = test: Decrease in CGD gene ortholog accession number orf19.7118 expression in Candida parapsilosis CLIB214 at 50 uM after 2 hrs by microarray based transcriptional profiling relative to control; outline: as §1
Candida parapsilosis [5] = test: Increase in CGD gene ortholog accession number orf19.7235 expression in Candida parapsilosis CLIB214 at 50 uM after 2 hrs by microarray based transcriptional profiling relative to control; outline: as §1
Candida parapsilosis [6] = test: Increase in HAS1 gene expression in Candida parapsilosis CLIB214 at 50 uM after 2 hrs by microarray based transcriptional profiling relative to control
Outline: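 Strain grown overnight in YPD at 30°C, diluted to A600 0.2 in YPD at 30°C; farnesol (40 mM methanol stock) added at 4 h (A600 0.8), final 50 μM; methanol-only control. Cells collected 2 h later for RNA. Labelled cDNA from 25 μg total RNA (Cy3/Cy5-dCTP) hybridized to 68-mer oligo arrays at 42°C ~16 h; six individual comparisons analysed statistically.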

Candida parapsilosis [7] = test: Antifungal activity against Candida parapsilosis CLIB214 assessed as induction of cell death at 50 uM added 4 hrs after […] growth after 2 hrs by colony counting method
Outline: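 Type strain grown overnight in YPD at 30°C, diluted to A600 0.2 in YPD; farnesol (40 mM stock in methanol) added at a final 50 μM, with a methanol-only control. Viability was measured by CFU counts taken 1 h and 2 h after addition.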

Candida parapsilosis [8] = test: Increase in CGD gene ortholog accession number orf19.3544 expression in Candida parapsilosis CLIB214 at 50 uM after 2 hrs by microarray based transcriptional profiling relative to control; outline: as §1

CC(C)=CCC/C(C)=C/CC/C(C)=C/CO [FARNESOL]
fold change (FC) (Candida parapsilosis [1]): 1.78 | fold change (FC) (Candida parapsilosis [2]): 1.59 | fold change (FC) (Candida parapsilosis [3]): 1.6 | fold change (FC) (Candida parapsilosis [4]): 1.56 | fold change (FC) (Candida parapsilosis [5]): 1.56 | fold change (FC) (Candida parapsilosis [6]): 1.7 | Activity (Candida parapsilosis [7]): 20% | fold change (FC) (Candida parapsilosis [8]): 1.87
